Measurements as given in PubChem BioAssay AID624018 (Broad Institute, 2012).
Active and inactive are the calls of the source.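 How the source made its calls: active means fitted curve reaches a 35% signal drop at a concentration no higher than twice the top valid dose, in duplicate at both wavelengths; inactive means the rest, including activity in the opposite direction.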

Legend:
[1] = bacterial growth inhibition with EDDHA chelator – absorbance 405 nm, dry powder, dose response (AID 624018); details: P. aeruginosa growth with EDDHA, absorbance 405 nm, 24-30 h
Procedure, shortened: (§1)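 Assay system: Pseudomonas aeruginosa strain ATCC 15692, whole bacterial cells / Incubation: bacterial growth with compound for 24-30 h at 37 °C / Buffer or medium: succinate M9 medium, pH 7.0, with 2 µM EDDHA chelator / Signal: 405 nm absorbance for pyoverdine / Dosing: 3-fold compound dilution series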

[2] = test system: P. aeruginosa growth with EDDHA, absorbance 405 nm, 24-30 h; assay: as above
Procedure, shortened: as §1

Row | Compound | activity change, negative = inhibition ([1]; at 50 µM (top of the series)) | further results
1 | N#Cc1cccc(C(C#N)c2ccc(Cl)cc2Cl)n1 (stereo unspecified) | -3.73% (inactive) | 
2 | N#Cc1ccc(C(C#N)c2ccc(Cl)cc2Cl)nc1 (stereo unspecified) | 1.04% (inactive) | 
3 | N#CC(c1ccc(F)cc1)c1cccc(C(F)(F)F)n1 (stereo unspecified) |  | AC35 [2]: 37.6 µM
4 | N#CC(c1ccc(Cl)cc1)c1cccc(C(F)(F)F)n1 (stereo unspecified) |  | AC35 [2]: 19.5 µM
5 | N#CC(c1ccc(Cl)cc1Cl)c1ncccc1Cl (stereo unspecified) | 2.07% (inactive) | 
6 | N#Cc1ccc(C(C#N)c2ccc(Cl)cc2)nc1 (stereo unspecified) | -10.4% (inactive) | 
7 | N#Cc1cccc(C(C#N)c2ccc(Cl)cc2)n1 (stereo unspecified) | -11.9% (inactive) | 
8 | CCCCC(C#N)c1ccc(Cl)cc1Cl (stereo unspecified) | -10.8% (inactive) | 
9 | CCCCC(C#N)c1ccc(C(F)(F)F)cc1 (stereo unspecified) | -6.7% (inactive) | 
10 | N#CC(c1cccc(C(F)(F)F)n1)c1ccccc1OC(F)(F)F (stereo unspecified) | -7.42% (inactive) | 
11 | N#CC(c1ccc(C(F)(F)F)c(Cl)n1)c1ccc(Cl)cc1Cl (stereo unspecified) | 4.93% (inactive) | 
12 | Cc1ccc(C(C#N)c2ccc(Cl)cc2)nc1C#N (stereo unspecified) | -4.08% (inactive) | 
13 | N#CC(c1ccc(C(F)(F)F)cc1)c1ccc(C(F)(F)F)c(Cl)n1 (stereo unspecified) | -6.74% (inactive) | 
14 | N#CC(CC1CC1)c1ccc(Cl)cc1 (stereo unspecified) | -14.4% (inactive) | 
15 | N#CC(c1cccc(Cl)n1)c1ccccc1OC(F)(F)F (stereo unspecified) | -14.6% (inactive) | 
16 | CCCCC(C#N)c1ccc(F)cc1 (stereo unspecified) | -10.3% (inactive) | 
17 | N#Cc1cccc(C(C#N)c2ccc(Cl)cc2F)n1 (stereo unspecified) | -14.6% (inactive) | 
18 | N#CC(c1ccc(C(F)(F)F)cc1)c1cccc(C(F)(F)F)n1 (stereo unspecified) | -4.57% (inactive) | 

Row | Compound | activity change, negative = inhibition ([1]; at 50 µM (top of the series)) | further results
19 | Cc1ccc(C(C#N)c2ccccc2OC(F)(F)F)nc1C#N (stereo unspecified) |  | activity change, negative = inhibition ([1]; at 16 µM (top of the series)): -20.9% (inactive)
20 | CCCC(C#N)c1ccc(Cl)cc1 (stereo unspecified) | -12.6% (inactive) | 
21 | Cc1ccc(C(C#N)c2ccc(F)cc2)nc1C#N (stereo unspecified) | -6.49% (inactive) | 
22 | N#CC(c1cccc(C(F)(F)F)n1)c1ccc(Cl)cc1F (stereo unspecified) |  | AC35 [2]: 22.7 µM
23 | N#CC(c1ccc(Cl)cc1)c1ccc(C(F)(F)F)cn1 (stereo unspecified) | 4.01% (inactive) | 
24 | N#CC(c1cccc(Cl)n1)c1ccc(Cl)cc1Cl (stereo unspecified) | -22.8% (inactive) | 
25 | CC(C#N)(c1ccc(Cl)cc1)c1ccc(C(F)(F)F)cn1 (stereo unspecified) | -3.75% (inactive) | 
26 | Cc1cccc(C(C#N)c2ccc(Cl)cc2)n1 (stereo unspecified) | -2.34% (inactive) | 
27 | N#CC(c1ccc(Cl)cc1)c1ccc(C(F)(F)F)c(Cl)n1 (stereo unspecified) | 11.9% (inactive) | 
28 | CCCCC(C#N)c1ccccc1OC(F)(F)F (stereo unspecified) | -4.38% (inactive) | 
29 | N#Cc1cccc(C(C#N)c2ccccc2OC(F)(F)F)n1 (stereo unspecified) | -10.3% (inactive) | 
30 | N#CC(c1ccc(C(F)(F)F)c(Cl)n1)c1ccccc1OC(F)(F)F (stereo unspecified) | -8.72% (inactive) | 
31 | N#CC(c1ccc(F)cc1)c1ccc(C(F)(F)F)c(Cl)n1 (stereo unspecified) | -5.95% (inactive) | 
32 | N#CC(c1ccc(Cl)cc1)c1ncccc1Cl (stereo unspecified) |  | AC35 [2]: 12.6 µM
33 | Cc1ccc(C(C#N)c2ccc(Cl)cc2)nc1 (stereo unspecified) | -8.79% (inactive) | 
34 | CCCCC(C#N)c1ccc(Cl)cc1F (stereo unspecified) | -1.21% (inactive) | 
35 | N#CC(c1ccc(C(F)(F)F)cc1)c1cccc(Cl)n1 (stereo unspecified) | -8.88% (inactive) | 
36 | CCCCC(C#N)c1ccc(Cl)cc1 (stereo unspecified) | -4.2% (inactive) | 
